Test results taken from ChEMBL document CHEMBL4270594, “Design, synthesis and pharmacological evaluation of new 3-(1H-benzimidazol-2-yl)quinolin-2(1H)-one derivatives as potential antitumor agents” (Eur J Med Chem, 2018).
Active and inactive are the calls of the source. The calls are words filed in the database; no cut-off is given here.

Legend:
HepG2 [1] = assay: Cell cycle arrest in human HepG2 cells transfected with p53 siRNA assessed as accumulation at S-phase after 48 hrs by propidium iodide staining based flow cytometry (reference value: 20.37 to 22.8%); assay type: functional
HepG2 [2] = assay: Induction of apoptosis in human HepG2 cells transfected with p53 siRNA assessed as early apoptotic cells after 24 hrs by Annexin V-FITC/ propidium iodide staining based flow cytometry (reference value: 5.99 to 6.01%); assay type: functional
HepG2 [3] = assay: Cytotoxicity against human HepG2 cells after 48 hrs by MTT assay; assay type: functional, cell-based; conditions: HepG2, 48 h
Procedure, shortened: (§1)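 MTT cytotoxicity assay run against HepG2 and BEL-7404 liver cancer, SK-OV-3 ovarian, NCI-H460 large-cell lung cancer and HL-7702 normal liver cells. 5-fluorouracil and cisplatin served as positive controls. IC50 is given as mean ± SD of three repeat experiments.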

SK-OV-3 = assay: Cytotoxicity against human SKOV3 cells after 48 hrs by MTT assay; assay type: functional, cell-based; conditions: SK-OV-3, 48 h; procedure, shortened: as §1
NCI-H460 [4] = assay: Cytotoxicity against human NCI-H460 cells after 48 hrs by MTT assay; assay type: functional, cell-based; conditions: NCI-H460, 48 h; procedure, shortened: as §1
BEL-7404 tumor cell line = assay: Cytotoxicity against human Bel7404 cells after 48 hrs by MTT assay; assay type: functional, cell-based; conditions: BEL-7404, 48 h; procedure, shortened: as §1
L02 = assay: Cytotoxicity against human HL-7702 cells after 48 hrs by MTT assay; assay type: cell-based; conditions: L02, 48 h; procedure, shortened: as §1
Mus musculus [5] = assay: Toxicity in Kunming mouse assessed as change in body weight at 50 mg/kg/day, ip for 14 consecutive days measured daily during compound dosing; assay type: organism-based; conditions: in vivo
Procedure, shortened: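 Kunming mice dosed intraperitoneally at 50 mg/kg per day for 14 consecutive days, compound dissolved in 5% v/v DMSO/saline; body weight recorded daily as a systemic toxicity parameter against a control group; six mice per group.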

Mus musculus [6] = assay: Toxicity in Kunming mouse assessed as signs of peritonitis or damage to heart at 50 mg/kg/day, ip for 14 consecutive days by microscopic method; assay type: organism-based; conditions: in vivo
Procedure, shortened: (§2)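 Kunming mice given 50 mg/kg/day ip in 5% v/v DMSO/saline for 14 days; kidney, heart and liver harvested, sectioned for pathology slices and examined microscopically for peritonitis or organ damage versus control mice.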

Mus musculus [7] = assay: Toxicity in Kunming mouse assessed as signs of peritonitis or damage to liver at 50 mg/kg/day, ip for 14 consecutive days by microscopic method; assay type: organism-based; conditions: in vivo; procedure, shortened: as §2
Mus musculus [8] = assay: Toxicity in Kunming mouse assessed as signs of peritonitis or damage to kidney at 50 mg/kg/day, ip for 14 consecutive days by microscopic method; assay type: organism-based; conditions: in vivo; procedure, shortened: as §2
NCI-H460 [9] = assay: Antitumor activity against human NCI-H460 cells xenografted in Balb/c nude mouse assessed as relative tumor volume increment rate at 50 mg/kg, ip bid for 13 days measured on day 14 post last dose relative to control; assay type: functional
Procedure, shortened: (§3)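 SPF BALB/c nude mice carrying NCI-H460 xenografts were randomly grouped and given 25 or 50 mg/kg. Vehicle (5% DMSO in saline, v/v) and cisplatin 2 mg/kg were the controls, n = 6 per group. Tumour volume was followed to give the relative tumour increment rate (T/C, %). Tumours were harvested and weighed on day 14 to give the weight inhibitory rate.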

NCI-H460 [10] = assay: Antitumor activity against human NCI-H460 cells xenografted in Balb/c nude mouse assessed as relative tumor volume increment rate at 25 mg/kg, ip bid for 13 days measured on day 14 post last dose relative to control; assay type: functional; procedure, shortened: as §3
NCI-H460 [11] = assay: Antitumor activity against human NCI-H460 cells xenografted in Balb/c nude mouse assessed as tumor growth inhibition at 25 mg/kg, ip bid for 13 days measured on day 14 post last dose relative to control; assay type: functional; conditions: read-out: TGI; procedure, shortened: as §3
NCI-H460 [12] = assay: Antitumor activity against human NCI-H460 cells xenografted in Balb/c nude mouse assessed as tumor growth inhibition at 50 mg/kg, ip bid for 13 days measured on day 14 post last dose relative to control; assay type: functional; conditions: read-out: TGI; procedure, shortened: as §3
Mus musculus [13] = assay: Toxicity in Balb/c nude mouse xenografted with human NCI-H460 cells assessed as change in body weight at 25 to 50 mg/kg, ip bid for 13 days; assay type: organism-based; conditions: in vivo, 312 h
Procedure, shortened: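 SPF BALB/c nude mice bearing NCI-H460 xenografts, randomized and given 25 or 50 mg/kg in 5% DMSO/saline vehicle, with cisplatin 2 mg/kg as positive control; body weight tracked over the 13-day treatment; n = 6.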

NCI-H460 [14] = assay: Antitumor activity against human NCI-H460 cells xenografted in Balb/c nude mouse assessed as induction of necrosis at 25 to 50 mg/kg, ip bid for 13 days measured on day 14 post last dose by hematoxylin and eosin staining based microscopic method; assay type: functional, organism-based
Mus musculus [15] = assay: Downregulation of Bcl2 protein expression in tumor tissues of Balb/c nude mouse xenografted with human NCI-H460 cells at 25 to 50 mg/kg, ip bid for 13 days measured on day 14 by Western blot analysis; assay type: functional, organism-based
Mus musculus [16] = assay: Upregulation of cytochrome-c expression in tumor tissues of Balb/c nude mouse xenografted with human NCI-H460 cells at 25 to 50 mg/kg, ip bid for 13 days measured on day 14 by Western blot analysis; assay type: functional, organism-based
Procedure, shortened: (§4)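 Tumors from NCI-H460 xenografted BALB/c nude mice (25 or 50 mg/kg, vehicle 5% DMSO in saline) collected at day 14; protein levels in tumor tissue determined by western blot versus vehicle control.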

Mus musculus [17] = assay: Effect on caspase-3 protein expression in tumor tissues of Balb/c nude mouse xenografted with human NCI-H460 cells at 25 to 50 mg/kg, ip bid for 13 days measured on day 14 by Western blot analysis; assay type: functional, organism-based
Mus musculus [18] = assay: Upregulation of caspase-9 protein expression in tumor tissues of Balb/c nude mouse xenografted with human NCI-H460 cells at 25 to 50 mg/kg, ip bid for 13 days measured on day 14 by Western blot analysis; assay type: functional, organism-based; procedure, shortened: as §4
HepG2 [19] = assay: Cell cycle arrest in human HepG2 cells transfected with p53 siRNA assessed as accumulation at G1-phase after 48 hrs by propidium iodide staining based flow cytometry (reference value: 55.48 to 56.24%); assay type: functional
HepG2 [20] = assay: Cell cycle arrest in human HepG2 cells transfected with p53 siRNA assessed as accumulation at G2-phase after 48 hrs by propidium iodide staining based flow cytometry (reference value: 21.72 to 23.39%); assay type: functional
HepG2 [21] = assay: Induction of apoptosis in human HepG2 cells transfected with p53 siRNA assessed as live cells after 24 hrs by Annexin V-FITC/ propidium iodide staining based flow cytometry (reference value: 69.9 to 70.3%); assay type: functional
HepG2 [22] = assay: Induction of apoptosis in human HepG2 cells transfected with p53 siRNA assessed as late apoptotic cells after 24 hrs by Annexin V-FITC/ propidium iodide staining based flow cytometry (reference value: 7.99 to 8.6%); assay type: functional
HepG2 [23] = assay: Induction of apoptosis in human HepG2 cells transfected with p53 siRNA assessed as necrotic apoptotic cells after 24 hrs by Annexin V-FITC/ propidium iodide staining based flow cytometry (reference value: 15.6 to 15.7%); assay type: functional
HepG2 [24] = assay: Cell cycle arrest in human HepG2 cells assessed as accumulation at G1-phase at 8 uM after 48 hrs by propidium iodide staining based flow cytometry (reference value: 50.47%); assay type: functional
HepG2 [25] = assay: Upregulation of p27 protein expression in human HepG2 cells at 6 to 10 uM after 12 hrs by Western blot analysis; assay type: functional, cell-based
Procedure, shortened: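 HepG2 cell lysates after compound treatment analyzed by western blot for the target protein, compared with untreated negative control.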

O=c1[nH]c2cc3c(cc2cc1-c1nc2cc(Cl)ccc2[nH]1)OCO3
Activity (HepG2 [1]): 6.86%
Activity (HepG2 [2]): 11.2%
IC50 (HepG2 [3]): 10.6 µM
IC50 (SK-OV-3): 24.7 µM
IC50 (NCI-H460 [4]): 30.4 µM
IC50 (BEL-7404 tumor cell line): 9.06 µM
IC50 (L02): > 100 µM
Activity (Mus musculus [5]): Non-Toxic
Activity (Mus musculus [6]): Non-Toxic
Activity (Mus musculus [7]): Non-Toxic
Activity (Mus musculus [8]): Non-Toxic
T/C (NCI-H460 [9]): 38.1%
T/C (NCI-H460 [10]): 48.8%
inhibition in vivo at 25 mg/kg (NCI-H460 [11]): 46.2%
inhibition in vivo at 50 mg/kg (NCI-H460 [12]): 55.1%
Activity (Mus musculus [13]): Non-Toxic
Activity (NCI-H460 [14]): Active
Activity (Mus musculus [15]): Active
Activity (Mus musculus [16]): Active
Activity (Mus musculus [17]): inactive
Activity (Mus musculus [18]): Active
Activity (HepG2 [19]): 74.18%
Activity (HepG2 [20]): 18.96%
Activity (HepG2 [21]): 74.6%
Activity (HepG2 [22]): 7.96%
Activity (HepG2 [23]): 6.29%

O=c1[nH]c2ccccc2cc1-c1nc2cc(Cl)ccc2[nH]1
Activity (HepG2 [1]): 20.84%
Activity (HepG2 [2]): 11.5%
IC50 (HepG2 [3]): 8.45 µM
IC50 (SK-OV-3): 10.5 µM
IC50 (NCI-H460 [4]): 14.7 µM
IC50 (BEL-7404 tumor cell line): 16.5 µM
IC50 (L02): > 100 µM
Activity (Mus musculus [5]): Non-Toxic
Activity (Mus musculus [6]): Non-Toxic
Activity (Mus musculus [7]): Non-Toxic
Activity (Mus musculus [8]): Non-Toxic
T/C (NCI-H460 [9]): 30.7%
T/C (NCI-H460 [10]): 40.6%
inhibition in vivo at 25 mg/kg (NCI-H460 [11]): 51.9%
inhibition in vivo at 50 mg/kg (NCI-H460 [12]): 66.9%
Activity (Mus musculus [13]): Non-Toxic
Activity (NCI-H460 [14]): Active
Activity (HepG2 [24]): 31.1%
Activity (HepG2 [25]): Active
Activity (Mus musculus [15]): Active
Activity (Mus musculus [16]): Active
Activity (Mus musculus [17]): inactive
Activity (Mus musculus [18]): Active
Activity (HepG2 [19]): 46.86%
Activity (HepG2 [20]): 32.3%
Activity (HepG2 [21]): 74.8%
Activity (HepG2 [22]): 7.62%
Activity (HepG2 [23]): 6.08%
